In ChEMBL document CHEMBL1147668, “New 2-alkylidene 1alpha,25-dihydroxy-19-norvitamin D3 analogues of high intestinal activity: synthesis and biological evaluation of 2-(3'-alkoxypropylidene) and 2-(3'-hydroxypropylidene) derivatives” (J Med Chem, 2006):
“And” between values parts separate entries of the source, which are not always exact repeats. Equal entries are not always repeated. The source made the active and inactive calls. The calls are words filed in the database; no cut-off is given here.

Assays:
[1] = target: T1, Vitamin D3 receptor (Homo sapiens) (UniProt P11473); assay: Induction of differentiation of human HL60 promyelocytes to monocytes; format: functional
T1 sequence (whole entry): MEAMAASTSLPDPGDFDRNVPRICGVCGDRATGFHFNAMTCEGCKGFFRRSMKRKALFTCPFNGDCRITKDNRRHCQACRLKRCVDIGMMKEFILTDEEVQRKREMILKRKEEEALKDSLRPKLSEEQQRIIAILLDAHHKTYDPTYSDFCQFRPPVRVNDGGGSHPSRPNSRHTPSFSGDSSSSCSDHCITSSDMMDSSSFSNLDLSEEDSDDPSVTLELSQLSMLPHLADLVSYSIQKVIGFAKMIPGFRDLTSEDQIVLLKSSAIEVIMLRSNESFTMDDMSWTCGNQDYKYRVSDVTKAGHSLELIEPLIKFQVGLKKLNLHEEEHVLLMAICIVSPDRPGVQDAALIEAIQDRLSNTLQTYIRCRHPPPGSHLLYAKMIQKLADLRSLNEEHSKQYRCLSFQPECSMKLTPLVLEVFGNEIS

Rattus norvegicus [2] = assay: Calcium mobilization in vitamin D deficient ip dosed Sprague-Dawley rat bone; format: functional, organism-based
Summary of the method: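 Rats depleted of vitamin D and kept on 0.02% Ca diet; four consecutive daily ip doses in 0.1 mL 1,2-propanediol/ethanol (95:5). Serum drawn 24 h after last dose; calcium by atomic absorption with 0.1% lanthanum chloride; rise in serum calcium taken as bone calcium mobilization.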

Rattus norvegicus [3] = assay: Calcium mobilization in vitamin D deficient ip dosed Sprague-Dawley rat
Mus musculus = assay: Increase of calcium level in po dosed CD1 mouse serum; format: functional, organism-based
Summary of the method: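 Female CD-1 mice, 6-7 weeks, on 0.47% Ca diet, acclimated 5-7 days. Single gastric gavage dose formulated in Neobee oil with 5% ethanol at 4 mL/kg. Serum calcium measured by atomic absorption at several timepoints after dosing, including day 3.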

[4] = target: T2, Vitamin D3 receptor (Rattus norvegicus) (UniProt P13053); assay: Induction of vitamin D mediated transactivation in rat ROS17/2.8 cell luciferase assay; format: functional
T2 sequence (whole entry): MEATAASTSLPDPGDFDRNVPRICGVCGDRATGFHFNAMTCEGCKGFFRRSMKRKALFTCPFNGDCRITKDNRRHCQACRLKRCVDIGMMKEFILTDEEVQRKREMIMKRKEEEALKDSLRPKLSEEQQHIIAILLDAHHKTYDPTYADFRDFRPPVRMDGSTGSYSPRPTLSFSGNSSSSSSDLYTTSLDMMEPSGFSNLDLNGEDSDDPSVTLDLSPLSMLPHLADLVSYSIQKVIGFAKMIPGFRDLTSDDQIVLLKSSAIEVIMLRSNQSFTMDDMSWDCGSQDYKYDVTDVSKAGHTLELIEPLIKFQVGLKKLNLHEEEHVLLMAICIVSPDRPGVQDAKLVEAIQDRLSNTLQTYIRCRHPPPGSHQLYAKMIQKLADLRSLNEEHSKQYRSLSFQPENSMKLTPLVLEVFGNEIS
Summary of the method: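 ROS 17/2.8 cells stably carrying a 24-hydroxylase promoter-luciferase reporter were dosed over a concentration range. Luciferase was measured by luminometer 16 h later.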

Row | ED50 [1] | ED50 [4] [nM] | SMILES | Activity (Rattus norvegicus [2]) | Activity (Rattus norvegicus [3]) | Activity (Mus musculus)
1 | 3 nM and 1.3 nM | 0.042 | C[C@H](CCCC(C)(C)O)C1CCC2/C(=C/C=C3C[C@@H](O)C(=CCCO)[C@H](O)C3)CCC[C@@]21C (stereo partly drawn) | Active | Active | Active
2 | 4.7 nM | 3.8 | COCOCCC=C1[C@H](O)CC(=C/C=C2\CCC[C@@]3(C)C2CCC3[C@H](C)CCCC(C)(C)O)C[C@H]1O (stereo partly drawn) | Active | Active | Active
3 | – | 0.0065 | C[C@@H](CCCC(C)(C)O)C1CCC2/C(=C/C=C3C[C@@H](O)C(=CCCO)[C@H](O)C3)CCC[C@@]21C (stereo partly drawn) | Active | Active | –
